The values below come from article PMC9060905 (RSC Advances, 2019).

Like-named read-outs stand apart in the source and are kept apart here. Ends that are not written are not given here.

In one assay the test system is ACE. The note with it: cited from earlier work.
The target of another assay is T1, ACE (from rabbit lung) (Oryctolagus cuniculus, UniProt P12822).
T1 sequence (P12822 34-1310): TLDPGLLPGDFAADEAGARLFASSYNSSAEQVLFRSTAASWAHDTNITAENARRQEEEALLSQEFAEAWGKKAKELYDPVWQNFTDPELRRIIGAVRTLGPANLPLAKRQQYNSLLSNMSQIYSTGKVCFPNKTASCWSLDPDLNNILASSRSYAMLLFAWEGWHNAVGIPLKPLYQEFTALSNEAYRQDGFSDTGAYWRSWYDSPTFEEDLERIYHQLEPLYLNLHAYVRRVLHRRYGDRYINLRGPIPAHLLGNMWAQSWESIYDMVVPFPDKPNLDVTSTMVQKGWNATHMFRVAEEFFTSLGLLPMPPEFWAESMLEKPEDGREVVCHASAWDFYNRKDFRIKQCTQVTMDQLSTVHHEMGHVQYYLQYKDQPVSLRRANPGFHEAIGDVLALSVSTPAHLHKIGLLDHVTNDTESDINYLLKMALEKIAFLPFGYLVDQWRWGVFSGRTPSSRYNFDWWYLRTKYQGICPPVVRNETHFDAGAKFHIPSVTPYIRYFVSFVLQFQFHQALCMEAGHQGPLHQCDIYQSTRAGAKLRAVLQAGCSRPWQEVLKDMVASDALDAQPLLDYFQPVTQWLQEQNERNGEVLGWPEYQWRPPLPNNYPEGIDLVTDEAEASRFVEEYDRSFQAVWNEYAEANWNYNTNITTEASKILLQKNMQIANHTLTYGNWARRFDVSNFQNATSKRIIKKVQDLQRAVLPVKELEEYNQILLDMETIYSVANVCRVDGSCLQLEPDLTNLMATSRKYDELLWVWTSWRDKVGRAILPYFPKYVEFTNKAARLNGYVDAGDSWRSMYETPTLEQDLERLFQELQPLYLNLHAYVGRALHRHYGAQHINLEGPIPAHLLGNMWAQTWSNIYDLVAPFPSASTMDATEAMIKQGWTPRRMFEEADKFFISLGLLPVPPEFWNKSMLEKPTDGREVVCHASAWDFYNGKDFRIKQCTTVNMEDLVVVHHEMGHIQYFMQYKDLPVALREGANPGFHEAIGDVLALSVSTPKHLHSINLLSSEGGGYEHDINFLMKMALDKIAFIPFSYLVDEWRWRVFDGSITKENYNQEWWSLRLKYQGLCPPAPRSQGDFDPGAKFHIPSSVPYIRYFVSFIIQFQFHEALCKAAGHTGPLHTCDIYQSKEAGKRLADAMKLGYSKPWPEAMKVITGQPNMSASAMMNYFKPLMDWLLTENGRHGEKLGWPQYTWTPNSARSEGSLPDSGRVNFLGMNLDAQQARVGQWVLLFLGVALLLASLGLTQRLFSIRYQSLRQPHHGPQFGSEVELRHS
Put plainly: ACE-inhibitory activity. It counts as biochemical. The method in brief:
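Rabbit-lung ACE with HHL substrate. Hippuric acid is extracted into ethyl acetate (vortex 5 s, 14100g for 5 min). The upper organic phase is dried in a vacuum oven at 80 °C for 1 h, redissolved in distilled water, and read at 228 nm. Experiments repeated at least three times; mean values used.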

The conditions of assay [1]: cited from earlier work.
The test system of assay [2] is ET-1 in vascular endothelial cells. The note with it: cited from earlier work.

For EVSQGRP, in the assay with ACE, the ACE inhibition pattern entry is reported as “mixed-mode inhibition patterns”. Usually IC50 stands for the midpoint of a concentration-inhibition curve. On ACE (from rabbit lung), “KAQYPYV [KAQYPYV, Lys-Ala-Gln-Tyr-Pro-Tyr-Val]” yielded an IC50 of 37.1 µM. For Leu-Ala-Arg-Leu, the “Fe2+ chelating ability” value in assay [1] (at 0.1 mg mL^-1, tilapia gelatin peptide) is 46.53%. As for SAAVGSP, the ACE inhibition pattern result in the assay with ACE was “mixed-mode inhibition patterns”. Turning to Val-Ile-Glu-Pro-Arg, in assay [2], the “Effect on ET-1 expression in vascular endothelial cells” value (“Effect on ET-1 expression” below) is on record as “inhibiting the expression of ET-1”. As for Val-Phe-Tyr, the “Effect on ET-1 expression” value in assay [2] was “inhibiting the expression of ET-1”. Val-Val-Leu-Tyr-Lys [VVLYK]: the “Effect on ET-1 expression” value in assay [2] is reported as “inhibiting the expression of ET-1”. In addition, in the assay with ACE, the ACE inhibition pattern result was “mixed-mode inhibition patterns”. Regarding YYIVS, the “Fe2+ chelating ability” value in assay [1] (at 3 mg mL^-1, sweet potato protein peptide) is listed as 59.74%.
